These results are taken from ChEMBL document CHEMBL1641478, “Structural and biochemical study on the inhibitory activity of derivatives of 5-nitro-furan-2-carboxylic acid for RNase H function of HIV-1 reverse transcriptase” (Bioorg Med Chem, 2011).

Data set [1] concerns the target Human immunodeficiency virus type 1 reverse transcriptase (Human immunodeficiency virus 1, UniProt Q72547). As to the kind of experiment: Inhibition RNase H activity of HIV1 reverse transcriptase expressed in Escherichia coli stain BL21(DE3)pLysS. In outline: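 His-tagged p66/p51 RT expressed in E. coli BL21(DE3)pLysS with 1 mM IPTG for 3 h. Substrate: 18-mer RNA labelled with 3′-FAM, annealed to complementary DNA carrying a 5′-BHQ quencher. Reaction used 100 ng RT at 37 °C, with cleavage followed in real time by fluorescence at 488 nm every 150 s. IC50 taken as the concentration halving the cleavage rate relative to control.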

A short description of data set [2]: (§1) Cytotoxicity against human MT4 cells after 3 days by MTT assay. The class given is cell-based. To be noted: MT4 cells. In a few lines: (§2)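 Cells in RPMI-1640 with 10% FBS: MT-4 seeded at 4 × 10⁵/mL, 293T at 2 × 10⁵/mL. Compound final concentrations 100, 50, 25 and 12.5 µM, 1% DMSO final, plus an untreated control. Incubated 3 days at 37 °C in 5% CO₂. MTT added for 1 h, then solubilized overnight at 4 °C and read at OD570/690. CC50 derived only when viability fell below 50% at 100 µM.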
(Tetrazolium assays rely on reduction of a dye to a coloured formazan, in cell work by metabolically active cells.)

The nature of data set [3]: Cytotoxicity against human 293T cells after 3 days by MTT assay. The conditions noted are these: for CC50 at 72 h: 293T cells; for CC50: hek-293t, 72 h. The class given is cell-based, HEK-293T. In outline:
as §2

In data set [4] the test system is MT4. The data set is described as §1. The class given is cell-based. The conditions noted are these: mt4, 72 h. In a few lines: as §2

One may read the IC50 as the midpoint of a concentration-inhibition curve. The low end stands for higher potency, the high end for lower potency. Usually CC50 stands for the concentration at which the toxic effect on the cells reaches its halfway point.

Consider `CC(C)(C)NC(=O)COC(=O)c1ccc(-c2ccccc2[N+](=O)[O-])o1`, for which the half-inhibitory concentration (IC50) in data set [1] is > 50 µM.
Consider `CC(C)(C)C(=O)COC(=O)c1ccc([N+](=O)[O-])o1`, for which the CC50 at 72 h in data set [2] and in data set [3] was > 100 µM throughout. The same compound yielded an IC50 in data set [1] of 21.9 µM.
In the case of `CC(C)(C)N(Cc1ccccc1C(F)(F)F)C(=O)COC(=O)c1ccc([N+](=O)[O-])o1`, the CC50 at 72 h in data set [2] amounted to 95 µM; in data set [3], 65 µM. The same compound registered an IC50 in data set [1] of 9 µM.
For the compound `COc1ccc(CN(C(=O)COC(=O)c2ccc([N+](=O)[O-])o2)C(C)(C)C)cc1`, the half-maximal cytotoxic concentration (CC50) at 72 h in data set [2] and in data set [3] was > 100 µM each time. This compound displayed an IC50 in data set [1] of 7.5 µM.
For `CC(C)(C)NC(=O)COC(=O)c1ccc([N+](=O)[O-])s1`, the half-maximal cytotoxic concentration (CC50) at 72 h in data set [2] and in data set [3] was > 100 µM throughout. This compound also had an IC50 in data set [1] of 2.8 µM.
Turning to `CCC(C)(C)N(Cc1cccc([N+](=O)[O-])c1)C(=O)COC(=O)c1ccc([N+](=O)[O-])s1`, the IC50 in data set [1] was determined as 25.8 µM.
Same read-out and setting: next, `CCOC(=O)[C@H](Cc1ccccc1)NC(=O)c1ccc([N+](=O)[O-])o1`: > 50 µM; `CCOC(=O)[C@@H](NC(=O)c1ccc([N+](=O)[O-])o1)c1ccccc1`: > 50 µM; `CC(C)(C)NC(=O)COC(=O)c1ccc(C(=O)c2ccccc2)o1`: > 50 µM.
For the compound `COC(=O)CNC(=O)c1ccc([N+](=O)[O-])o1`, the IC50 in data set [1] is > 50 µM.
Still for that read-out and setting: the same measure for `CCOC(=O)[C@H](CC(C)C)NC(=O)c1ccc([N+](=O)[O-])o1`: > 50 µM.
On to `O=C(COC(=O)c1ccc([N+](=O)[O-])o1)NC1CCCc2ccccc21` (stereo not given), for which the cytotoxic concentration (CC50) at 72 h in data set [2] and in data set [3] was > 100 µM in each case. This compound came in with an IC50 in data set [1] of 4.3 µM.
In the case of `O=C(OCC(=O)N(Cc1ccccc1)CC1CCCO1)c1ccc([N+](=O)[O-])o1` (stereo not given), the half-maximal cytotoxic concentration (CC50) at 72 h in data set [2] and in data set [3] was > 100 µM throughout. This compound also came in with an IC50 in data set [1] of 7.7 µM.
`CC(C)(C)N(Cc1cccc([N+](=O)[O-])c1)C(=O)COC(=O)c1ccc([N+](=O)[O-])o1`: the CC50 at 72 h in data set [2] was > 100 µM; in data set [3], 78 µM. This compound also yielded an IC50 in data set [1] of 9.8 µM.
The corresponding values for `O=C(COC(=O)c1ccc([N+](=O)[O-])o1)NC1Cc2ccccc2C1` are > 100 µM, > 100 µM and 5.5 µM.
Turning to `CC(C)(C)NC(=O)COC(=O)c1ccccc1[N+](=O)[O-]`, the IC50 in data set [1] is > 50 µM.
As to `CC(C)(C)NC(=O)COC(=O)c1cccc([N+](=O)[O-])c1`, the IC50 in data set [1] was > 50 µM.
As for `CC(C)(C)N(Cc1ccc(OCc2ccccc2)cc1)C(=O)COC(=O)c1ccc([N+](=O)[O-])o1`, the CC50 entry in data set [4] and in data set [3] was “Not Active” in each case. The half-maximal inhibitory concentration (IC50) in data set [1] is > 50 µM.
On to `CCOC(=O)[C@H](C)NC(=O)c1ccc([N+](=O)[O-])o1`, for which the IC50 in data set [1] is > 50 µM.
With `CC(C)(C)N(Cc1ccc([N+](=O)[O-])cc1)C(=O)COC(=O)c1ccc([N+](=O)[O-])o1`, the CC50 at 72 h in data set [2] and in data set [3] was > 100 µM in each case. This compound also registered an IC50 in data set [1] of 6.9 µM.
`CC(=O)Oc1ccccc1CN(C(=O)COC(=O)c1ccc([N+](=O)[O-])o1)C(C)(C)C`: the half-maximal cytotoxic concentration (CC50) at 72 h in data set [2] and in data set [3] was > 100 µM in each case. The same compound showed an IC50 in data set [1] of 12.8 µM.
With `CC(=O)COC(=O)c1ccc([N+](=O)[O-])s1`, the IC50 in data set [1] is 9.5 µM.
Consider `CC(=O)COC(=O)c1ccc([N+](=O)[O-])o1`, for which the CC50 at 72 h in data set [2] and in data set [3] was > 100 µM throughout. Besides, the IC50 in data set [1] worked out at 7.1 µM.
Take `CCOC(=O)[C@H](Cc1ccc(O)cc1)NC(=O)c1ccc([N+](=O)[O-])o1`: the IC50 in data set [1] is > 50 µM.
For the compound `CC(C)(C)N(CCCc1ccccc1)C(=O)COC(=O)c1ccc([N+](=O)[O-])o1`, the 50% cytotoxic concentration (CC50) result in data set [4] and in data set [3] was “Not Active” each time. Besides, the IC50 in data set [1] was > 50 µM.
`O=C(COC(=O)c1ccc([N+](=O)[O-])o1)NCC1CCCO1` (stereo not given): the CC50 at 72 h in data set [2] and in data set [3] was > 100 µM in each case. Moreover, the IC50 in data set [1] was determined as 4.2 µM.
In the case of `CC(C)(C)NC(=O)COC(=O)c1ccc(-c2cccc([N+](=O)[O-])c2)o1`, the IC50 in data set [1] is > 50 µM.
With `CC(C)(C)N(Cc1c(F)c(F)c(F)c(F)c1F)C(=O)COC(=O)c1ccc([N+](=O)[O-])o1`, the CC50 at 72 h in data set [2] was > 100 µM; in data set [3], 83 µM. In data set [1], this compound came in with an IC50 of 6.8 µM.
Take `CCC(C)(C)N(Cc1ccc([N+](=O)[O-])cc1)C(=O)COC(=O)c1ccc([N+](=O)[O-])s1`: in data set [1], the IC50 was determined as 33.5 µM.
With `CC(C)(C)N(Cc1ccc(C(F)(F)F)cc1)C(=O)COC(=O)c1ccc([N+](=O)[O-])o1`, the CC50 at 72 h in data set [2] was determined as 71 µM; in data set [3], 36 µM. In data set [1], this compound returned an IC50 of 8 µM.
The matching figures for `O=C(COC(=O)c1ccc([N+](=O)[O-])o1)NC1CCc2ccccc21` (stereo not given): > 100 µM, > 100 µM and 6.1 µM.
In the case of `CC(=O)Oc1ccc(CN(C(=O)COC(=O)c2ccc([N+](=O)[O-])o2)C(C)(C)C)cc1`, the cytotoxic concentration (CC50) at 72 h in data set [2] and in data set [3] was > 100 µM throughout. For the same compound, in data set [1], it took 8.7 µM to reach half-maximal inhibition (IC50).
For `CC(C)(C)N(CCC(=O)c1ccccc1)C(=O)COC(=O)c1ccc([N+](=O)[O-])o1`, the CC50 result in data set [4] and in data set [3] was “Not Active” in each case. Besides, the IC50 in data set [1] is > 50 µM.
For the compound `CC(C)(C)C(=O)COC(=O)c1ccc([N+](=O)[O-])s1`, the half-maximal inhibitory concentration (IC50) in data set [1] is 5.7 µM.
On the same count and under the same terms, next, `CC(C)(C)N(Cc1ccccc1)C(=O)COC(=O)c1ccco1`: > 50 µM; `CC(C)(C)NC(=O)COC(=O)c1ccc([N+](=O)[O-])cc1`: > 50 µM; `CC(C)(C)N(Cc1ccccc1)C(=O)COC(=O)c1cc([N+](=O)[O-])cc([N+](=O)[O-])c1`: > 50 µM.
As to `CC(C)(C)N(Cc1cccc(C(F)(F)F)c1)C(=O)COC(=O)c1ccc([N+](=O)[O-])o1`, the CC50 at 72 h is > 100 µM in data set [2] and 68 µM in data set [3]. The IC50 in data set [1] worked out at 8.5 µM.
For the compound `CC(C)(C)NC(=O)COC(=O)c1ccc(-c2ccc([N+](=O)[O-])cc2)o1`, the IC50 in data set [1] is > 50 µM.
In the case of `CC(C)(Cc1ccccc1)NC(=O)COC(=O)c1ccc([N+](=O)[O-])o1`, the CC50 at 72 h in data set [2] and in data set [3] was > 100 µM each time. In data set [1], this compound displayed an IC50 of 4.3 µM.
With `CC(C)(C)N(CCc1ccccc1)C(=O)COC(=O)c1ccc([N+](=O)[O-])o1`, the CC50 at 72 h in data set [2] was > 100 µM; in data set [3] it was 67 µM. This compound also returned an IC50 in data set [1] of 14.2 µM.
The matching figures for `CC(C)(C)N(Cc1ccc(F)cc1)C(=O)COC(=O)c1ccc([N+](=O)[O-])o1`: > 100 µM, > 100 µM and 8.5 µM.
The matching figures for `CC(C)OC(=O)COC(=O)c1ccc([N+](=O)[O-])o1`: > 100 µM, > 100 µM and 13.2 µM.
The matching figures for `CC(C)(NC(=O)COC(=O)c1ccc([N+](=O)[O-])o1)c1ccccc1`: > 100 µM, > 100 µM and 8.2 µM.
Consider `CN(OC(=O)c1ccc([N+](=O)[O-])o1)C(=O)c1ccc([N+](=O)[O-])o1`, for which the CC50 at 72 h in data set [2] was 86 µM; in data set [3] it was > 100 µM. This compound also came in with an IC50 in data set [1] of 2.7 µM.
The corresponding values for `CCC(C)(C)NC(=O)COC(=O)c1ccc([N+](=O)[O-])o1` are > 100 µM, > 100 µM and 5.8 µM.
The matching figures for `O=C(OCC(=O)N(Cc1ccc(O)cc1)CC1CCCO1)c1ccc([N+](=O)[O-])o1` (stereo not given): > 100 µM, > 100 µM and 5 µM.
On to `CC(C)(C)NC(=O)COC(=O)c1ccc(Br)o1`, for which the IC50 in data set [1] is > 50 µM.
As to `CC(C)(C)NC(=O)COC(=O)c1ccc([N+](=O)[O-])o1`, the CC50 at 72 h in data set [2] and in data set [3] was > 100 µM each time. Moreover, the IC50 in data set [1] turned out to be 18 µM.
Regarding `CCC(C)(C)NC(=O)COC(=O)c1ccc([N+](=O)[O-])s1`, half-maximal inhibition in data set [1] (IC50) was put at 5.8 µM.
For the compound `CC(C)(C)N(Cc1ccccc1)C(=O)COC(=O)c1ccc([N+](=O)[O-])o1`, the CC50 at 72 h in data set [2] and in data set [3] was > 100 µM in each case. The compound also displayed an IC50 in data set [1] of 0.9 µM.
For the compound `O=C(OCCc1ccc([N+](=O)[O-])cc1)c1ccc([N+](=O)[O-])o1`, the CC50 at 72 h in data set [2] worked out at 28 µM; in data set [3], 36 µM. In data set [1], this compound displayed an IC50 of 2.1 µM.
As to `CC(C)(C)NC(=O)COC(=O)c1ccno1`, the IC50 in data set [1] is > 50 µM.
